Measurements published in ChEMBL document CHEMBL1687901 (J Med Chem, 2011).
Values after ≈ are worked out from the molar mass of the structure shown.

Tests used:
[1] = in vivo; conditions: Sprague-Dawley, rat, iv, 1 mg/kg
[2] = AUC in Sprague-Dawley rat at 1 mg/kg, iv and 10 mg/kg, po; format: ADME, organism-based; conditions: plasma
[3] = tested on: Escherichia coli; assay: Antibacterial activity against Escherichia coli ATCC 25922 infected in iv dosed mouse septicemia model assessed as mouse protection after 48 hrs; format: functional; conditions: ATCC 25922, iv, read-out: PD50
Outline: (§1)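 Mice were challenged intraperitoneally with bacteria mixed with 5% mucin. For S. aureus ATCC 13709 (Smith) the inoculum was 2.1 × 10^6 cfu/mouse, and for E. coli ATCC 25922 it was 2.0 × 10^7 cfu/mouse. PD50 in mg/kg was calculated from survival at 48 h.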

[4] = tested on: Streptococcus pneumoniae; assay: Antibacterial activity against Streptococcus pneumoniae by CLSI M07-A8 method; format: functional
[5] = tested on: Escherichia coli; assay: Inhibition of protein synthesis in Escherichia coli S30 extract by coupled transcription/translation assay; format: functional
Outline: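 Coupled transcription/translation used an E. coli S30 extract with a firefly luciferase reporter. Compounds were diluted in water and tested as a three-point titration in duplicate. Reactions ran 1 h at 37 °C and were stopped on ice for 5 min, then luciferase substrate was added and luminescence read. Percent inhibition was calculated against uninhibited controls averaged per plate, and IC50 derived.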

[6] = tested on: Streptococcus pneumoniae; assay: Antibacterial activity against Streptococcus pneumoniae ATCC 49619 by CLSI M07-A8 method; format: functional
[7] = Half life in Sprague-Dawley rat at 1 mg/kg, iv and 10 mg/kg, po; format: ADME, organism-based; conditions: in vivo
[8] = tested on: Rattus norvegicus; assay: Oral bioavailability in Sprague-Dawley rat at 1 mg/kg, iv and 10 mg/kg, po; format: ADME, organism-based; conditions: in vivo
[9] = tested on: Staphylococcus aureus; assay: Antibacterial activity against tetracycline-resistant Staphylococcus aureus isolate 161 harboring tet(M) gene by CLSI M07-A8 method; format: functional
Outline: (§2)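 MICs were determined by CLSI broth microdilution in freshly prepared cation-adjusted Mueller Hinton broth, kept at 4 °C before use. Defibrinated horse blood was added as appropriate. Runs met QC ranges for comparator antibiotics with ATCC quality control strains.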

[10] = tested on: Escherichia coli; assay: Antibacterial activity against tetracycline-resistant Escherichia coli isolate 155 harboring tet(A) gene by CLSI M07-A8 method; format: functional
Outline: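 MICs were determined by CLSI broth microdilution in freshly prepared cation-adjusted Mueller Hinton broth, kept at 4 °C before use. Defibrinated horse blood was added as appropriate. The highest concentration tested was 32 μg/mL. Runs met QC ranges for comparator antibiotics with ATCC quality control strains.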

[11] = tested on: Staphylococcus aureus; assay: Antibacterial activity against Staphylococcus aureus by CLSI M07-A8 method; format: functional
[12] = tested on: Escherichia coli; assay: Antibacterial activity against Escherichia coli by CLSI M07-A8 method; format: functional
[13] = Clearance in Sprague-Dawley rat at 1 mg/kg, iv and 10 mg/kg, po; format: ADME, organism-based; conditions: in vivo
[14] = tested on: Staphylococcus aureus; assay: Antibacterial activity against tetracycline-resistant Staphylococcus aureus isolate 158 harboring tet(K) gene by CLSI M07-A8 method; format: functional
Outline: as §2

[15] = tested on: Staphylococcus aureus; assay: Antibacterial activity against wild type Staphylococcus aureus Smith ATCC 13709 by CLSI M07-A8 method; format: functional
[16] = tested on: Staphylococcus aureus; assay: Antibacterial activity against Staphylococcus aureus ATCC 13709 infected in iv dosed mouse septicemia model assessed as mouse protection after 48 hrs; format: functional; conditions: ATCC 13709, iv, read-out: PD50
Outline: as §1

[17] = tested on: Haemophilus influenzae; assay: Antibacterial activity against Haemophilus influenzae by CLSI M07-A8 method; format: functional
[18] = tested on: Escherichia coli; assay: Antibacterial activity against Escherichia coli ATCC 25922 by CLSI M07-A8 method; format: functional
[19] = tested on: Klebsiella pneumoniae; assay: Antibacterial activity against Klebsiella pneumoniae ATCC 13883 by CLSI M07-A8 method; format: functional
[20] = tested on: Streptococcus pneumoniae; assay: Antibacterial activity against tetracycline-resistant Streptococcus pneumoniae isolate 160 harboring tet(M) gene by CLSI M07-A8 method; format: functional
Outline: as §2

[21] = tested on: Staphylococcus aureus; assay: Antibacterial activity against Staphylococcus aureus ATCC 13709 infected in mouse septicemia model assessed as mouse survival at 0.05 to 10 mg/kg, iv after 48 hrs; conditions: dose mg/kg 0.05-10

CN(C)CC(C)(C)CNc1nc(Cl)c2c(c1O)C(=O)C1=C(O)[C@]3(O)C(=O)C(C(N)=O)=C(O)[C@@H](N(C)C)[C@@H]3C[C@@H]1C2.Cl
Vd [1]: 1.26 L/kg
AUC [2]: 4870 ng·h/mL
ED50 [3]: 17 mg/kg
MIC [4]: ≤ 0.016 µg/mL
MIC50 [4]: ≤ 0.016 µg/mL
MIC90 [4]: 0.063 µg/mL
IC50 [5]: 0.7 µg/mL
MIC [6]: 0.016 µg/mL
half-life [7]: 4.3 h
F [8]: 0.8%
MIC [9]: 2 µg/mL
MIC [10]: 8 µg/mL
MIC50 [11]: 0.125 µg/mL
MIC90 [11]: 2 µg/mL
MIC50 [12]: 1 µg/mL
MIC90 [12]: 4 µg/mL
clearance [13]: 3.37 mL/min/kg
MIC [14]: 0.125 µg/mL
MIC [15]: 0.5 µg/mL
ED50 [16]: 0.36 mg/kg
MIC50 [17]: 1 µg/mL
MIC90 [17]: 1 µg/mL
MIC [18]: 0.5 µg/mL
MIC [19]: 2 µg/mL
MIC [20]: 0.125 µg/mL

CN(C)c1ncc(O)c2c1C[C@H]1C[C@H]3[C@H](N(C)C)C(O)=C(C(N)=O)C(=O)[C@@]3(O)C(O)=C1C2=O.Cl.Cl
Vd [1]: 4.18 L/kg
AUC [2]: 1090 ng·h/mL
ED50 [3]: 4.3 mg/kg
MIC50 [4]: 2 µg/mL
MIC90 [4]: 4 µg/mL
IC50 [5]: 0.76 µg/mL
MIC [6]: 0.063 µg/mL
half-life [7]: 3.1 h
F [8]: 12.7%
MIC [9]: 16 µg/mL
MIC [10]: > 32 µg/mL
Survival [21]: 100%
MIC [11]: ≤ 0.016 µg/mL
MIC50 [11]: ≤ 0.016 µg/mL
MIC90 [11]: 16 µg/mL
MIC50 [12]: 0.25 µg/mL
MIC90 [12]: > 32 µg/mL
clearance [13]: 15.3 mL/min/kg
MIC [14]: 2 µg/mL
MIC [15]: 0.031 µg/mL
ED50 [16]: < 0.3 mg/kg
MIC50 [17]: 0.5 µg/mL
MIC90 [17]: 2 µg/mL
MIC [18]: 0.125 µg/mL
MIC [19]: 0.25 µg/mL
MIC [20]: 8 µg/mL

CN(C)c1cc(NC(=O)CNC(C)(C)C)c(O)c2c1C[C@H]1C[C@H]3[C@H](N(C)C)C(O)=C(C(N)=O)C(=O)[C@@]3(O)C(O)=C1C2=O [TIGECYCLINE]
Vd [1]: 6.12 L/kg
AUC [2]: 1050 ng·h/mL
ED50 [3]: 2.1 mg/kg
MIC [4]: ≤ 0.016 µg/mL
MIC50 [4]: ≤ 0.016 µg/mL
MIC90 [4]: ≤ 0.016 µg/mL
IC50 [5]: 0.47 µg/mL (≈ 0.803 µM)
MIC [6]: 0.016 µg/mL (≈ 0.0273 µM)
half-life [7]: 4.6 h
F [8]: 1.1%
MIC [9]: 0.125 µg/mL (≈ 0.213 µM)
MIC [10]: 0.5 µg/mL (≈ 0.854 µM)
MIC50 [11]: 0.063 µg/mL (≈ 0.108 µM)
MIC90 [11]: 1 µg/mL (≈ 1.71 µM)
MIC50 [12]: 0.25 µg/mL (≈ 0.427 µM)
MIC90 [12]: 0.5 µg/mL (≈ 0.854 µM)
clearance [13]: 15.5 mL/min/kg
MIC [14]: 0.063 µg/mL (≈ 0.108 µM)
MIC [15]: 0.063 µg/mL (≈ 0.108 µM)
ED50 [16]: 0.35 mg/kg
MIC50 [17]: 0.5 µg/mL (≈ 0.854 µM)
MIC90 [17]: 0.5 µg/mL (≈ 0.854 µM)
MIC [18]: 0.125 µg/mL (≈ 0.213 µM)
MIC [19]: 0.125 µg/mL (≈ 0.213 µM)
MIC [20]: 0.016 µg/mL (≈ 0.0273 µM)
